Results reported in publication PMC7381488 (EBioMedicine, 2020).
“Also recorded” adds a separate entry of the source. Like-named read-outs stand apart in the source and are kept apart here.

How the values were obtained:
[1] = Intracellular TFV-DP and FTC-TP in PBMCs of macaques after a single oral dose; assay type: in vivo; conditions: for peak intracellular concentration in PBMCs: macaques n=4, 20 mg/kg FTC, 1•5 mg/kg TAF, 30 mg/kg EVG/COBI oral, at 24h, median [range]; for time of peak in PBMCs: macaques, single oral dose
How it was run: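 Four macaques were gavaged once with FTC 20 mg/kg, TAF 1•5 mg/kg, EVG 30 mg/kg and COBI 30 mg/kg in PEG 400/TPGS/phosphate buffer vehicle. PBMCs were sampled over time and lysed in cold 80% methanol, then stored at -80C. TFV-DP and FTC-TP were measured by LC-MS-MS, with LLOQs of 100 and 500 fmol/sample respectively.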

[2] = assay type: in vivo, humans; conditions: for peak intracellular concentration in PBMCs: humans n=7, single Genvoya tablet (200 mg FTC/10 mg TAF/150 mg EVG/150 mg COBI), at 4h, median [range]; for time of peak in PBMCs: humans, single Genvoya tablet
How it was run: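 Seven HIV-negative men took a single oral tablet (200 mg FTC/10 mg TAF/150 mg EVG/150 mg COBI), with PBMCs collected at each time point. Cells were lysed in cold 80% methanol and stored at -80C. TFV-DP and FTC-TP were quantified by LC-MS-MS, with LLOQ 100 fmol/sample for TFV-DP and 500 fmol/sample for FTC-TP.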

[3] = Drug concentrations in rectal tissues of macaques 24h after oral dosing; assay type: in vivo; conditions: for rectal tissue concentration, macaques compared with humans: p=0•43 (EVG), p=0•073 (FTC), p=1 (TFV)
How it was run: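 Macaques received one oral gavage solution (20 mg/kg FTC, 1•5 mg/kg TAF, 30 mg/kg EVG, 30 mg/kg COBI) in 65% PEG 400/20% TPGS/15% phosphate buffer pH 8. Mucosal biopsies were taken about 5-6 cm above the anal aperture 24 h post-dose: FTC/EVG in 12 animals, TFV-DP/FTC-TP in 4. Analysis was by HPLC-MS/MS or LC-MS-MS. Median biopsy weight was 0•037 g. Comparison with humans used the Wilcoxon rank sum test.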

[4] = Drug concentrations in rectal tissues of humans 24h after a single tablet; assay type: in vivo
How it was run: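 Seven HIV-negative men aged 18-49 each took one observed oral tablet (200 mg FTC/10 mg TAF/150 mg EVG/150 mg COBI). Rectal biopsies were taken 24 h later. TFV, FTC and EVG were measured by HPLC-MS/MS against a 0•5-2000 ng/mL human-plasma standard curve (LLOQ 10 ng/mL). Intracellular TFV-DP and FTC-TP were measured by LC-MS-MS. Median biopsy weight for extracellular drugs was 0•020 g.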

[5] = assay type: in vivo, macaques
How it was run: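 PEP arms were dosed by oral gavage at +2h (n=5), +6h (n=6), +24h (n=6) or +24h/+48h (n=6) after rectal SHIV162P3 exposure. Dosing and challenge recurred every two weeks for up to 8 exposures. PBMC TFV-DP and FTC-TP were measured at each subsequent challenge, 2 weeks after dosing, and reported as medians. Values below LLOQ were set to 10 fmol/10^6 cells.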

[6] = assay type: in vivo, rhesus macaques; conditions: 30 mg/kg EVG + 30 mg/kg COBI vs 50 mg/kg EVG alone, macaques
[7] = macaques, cited from earlier work
virus = conditions: added between 6 and 10 h after virus exposure; cited from earlier work

C[C@@H](Cn1cnc2c(N)ncnc21)OCP(=O)(O)OP(=O)(O)OP(=O)(O)O [TFV-DP]
peak intracellular concentration in PBMCs [1]: 746 [509–1828] fmols/10^6 cells | time of peak in PBMCs [1]: 24 h | peak intracellular concentration in PBMCs [2]: 299 [121–523] fmols/10^6 cells | time of peak in PBMCs [2]: 4 h | median intracellular level in rectal tissue ([3]; macaques, 24h after single oral dose): 10,600 fmols/mg | median intracellular level in rectal tissue ([4]; 24h after single Genvoya tablet): 17,100 fmols/mg of tissue | median residual level in PBMCs at time of SHIV challenge ([5]; +2h arm): < LLOQ; also recorded: below the limit of detection | median residual level in PBMCs at time of SHIV challenge ([5]; +6h arm): < LLOQ; also recorded: below the limit of detection

COc1cc2c(cc1Cc1cccc(Cl)c1F)c(=O)c(C(=O)O)cn2[C@H](CO)C(C)C [EVG, elvitegravir]
increase of plasma Cmax and AUC0-24h by co-administration of COBI [6]: about 4 fold | rectal tissue concentration, macaques compared with humans ([3]; 24h after dosing): similar | plasma AUC0-24h of EVG without a booster ([7]; 50 mg/kg EVG oral, no COBI): 4000 ngxh/ml | plasma Cmax of EVG without a booster ([7]; 50 mg/kg EVG oral, no COBI): 0.28 µg/mL | time in secretions above the protein-adjusted 95% inhibition concentration ([7]; single oral dose, rectal and vaginal secretions): > 48 h | EVG concentration in rectal secretions relative to plasma ([7]; single oral dose): 694 fold | EVG concentration in vaginal secretions relative to plasma ([7]; single oral dose): 114 fold

Nc1nc(=O)n([C@@H]2CS[C@H](COP(=O)(O)OP(=O)(O)OP(=O)(O)O)O2)cc1F [FTC-TP]
peak intracellular concentration in PBMCs [1]: 1737 [1153–3523] fmols/10^6 cells | time of peak in PBMCs [1]: 24 h | peak intracellular concentration in PBMCs [2]: 4215 [3630–7,150] fmols/10^6 cells | time of peak in PBMCs [2]: 4 h | detection in rectal tissue ([3]; macaques, 24h after dosing): mostly undetectable | detection in rectal tissue ([4]; 24h after dosing): mostly undetectable | residual level in PBMCs at the time of virus challenges ([5]; PEP arms): did not detect any residual FTC-TP

C[C@H](Cn1cnc2c(N)ncnc21)OCP(=O)(O)O [TFV, tenofovir]
rectal tissue concentration, macaques compared with humans ([3]; 24h after dosing): similar

Nc1nc(=O)n([C@@H]2CS[C@H](CO)O2)cc1F [FTC, emtricitabine]
rectal tissue concentration, macaques compared with humans ([3]; 24h after dosing): similar

Cc1nnc(C(=O)NC(C)(C)c2nc(C(=O)NCc3ccc(F)cc3)c(O)c(=O)n2C)o1 [RAL, raltegravir]
post-infection inhibition in culture (virus): high post-infection inhibition
